Source: article PMC5436510 (Theranostics, 2017)
One block for each compound: values may come before it. Square brackets hold non-standard residues; d marks the D form. Peptide text beside a SMILES is read from it.

Key:
[1] = system: U87MG, MDA-MB-231, HepG2 and L02 cells; experiment: Transwell cell migration assay; format: cell-based, Human; settings: peptides 40μM for 24 h, transwell 12 hours
Summary of the method: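 Cells at 60–70% confluence in 6-well plates were exposed to peptides (40 μM) for 24 h. They were then detached and 5×10^5 cells placed in transwell upper chambers, in triplicate, over DMEM + 10% FBS. After 12 h, unmigrated cells were swabbed off. Membranes were fixed in methanol and stained with 0.1% crystal violet, 30 min each. The dye was eluted with 33% acetic acid and read at OD570. % migration = treated/control OD570 × 100.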

αvβ3 integrin = αvβ3 integrin (Homo sapiens, UniProt P05106+P06756); experiment: MicroScale Thermophoresis; format: binding
Chain of αvβ3 integrin (P06756 31-889): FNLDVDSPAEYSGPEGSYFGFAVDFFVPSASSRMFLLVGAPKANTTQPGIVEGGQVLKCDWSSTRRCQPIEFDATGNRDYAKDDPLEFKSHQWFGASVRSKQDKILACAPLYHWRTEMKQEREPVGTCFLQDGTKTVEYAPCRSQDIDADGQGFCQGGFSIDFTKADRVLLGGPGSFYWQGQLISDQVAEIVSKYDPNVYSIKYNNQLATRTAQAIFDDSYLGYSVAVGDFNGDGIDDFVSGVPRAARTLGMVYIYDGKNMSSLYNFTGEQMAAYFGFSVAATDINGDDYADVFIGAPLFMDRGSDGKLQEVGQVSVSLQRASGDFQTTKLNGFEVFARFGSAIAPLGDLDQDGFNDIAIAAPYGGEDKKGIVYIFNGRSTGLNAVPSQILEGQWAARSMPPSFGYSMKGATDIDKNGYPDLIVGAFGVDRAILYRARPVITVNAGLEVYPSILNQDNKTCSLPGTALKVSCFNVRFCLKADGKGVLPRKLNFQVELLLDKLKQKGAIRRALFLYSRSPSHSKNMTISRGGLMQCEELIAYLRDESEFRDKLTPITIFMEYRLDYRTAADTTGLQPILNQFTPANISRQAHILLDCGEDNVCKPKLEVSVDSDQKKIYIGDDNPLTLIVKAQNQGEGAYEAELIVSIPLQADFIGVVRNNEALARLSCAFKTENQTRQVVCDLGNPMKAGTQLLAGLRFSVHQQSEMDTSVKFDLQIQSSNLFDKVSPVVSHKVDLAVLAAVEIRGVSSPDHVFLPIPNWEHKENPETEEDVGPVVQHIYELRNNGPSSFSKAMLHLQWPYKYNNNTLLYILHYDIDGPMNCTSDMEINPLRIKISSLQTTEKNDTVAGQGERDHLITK
Chain of αvβ3 integrin (P06756 891-1048): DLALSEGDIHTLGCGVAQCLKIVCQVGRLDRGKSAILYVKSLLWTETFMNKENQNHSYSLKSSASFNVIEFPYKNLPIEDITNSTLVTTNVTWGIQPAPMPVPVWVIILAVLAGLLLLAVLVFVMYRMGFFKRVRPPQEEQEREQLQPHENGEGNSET
Chain of αvβ3 integrin (P05106 27-788): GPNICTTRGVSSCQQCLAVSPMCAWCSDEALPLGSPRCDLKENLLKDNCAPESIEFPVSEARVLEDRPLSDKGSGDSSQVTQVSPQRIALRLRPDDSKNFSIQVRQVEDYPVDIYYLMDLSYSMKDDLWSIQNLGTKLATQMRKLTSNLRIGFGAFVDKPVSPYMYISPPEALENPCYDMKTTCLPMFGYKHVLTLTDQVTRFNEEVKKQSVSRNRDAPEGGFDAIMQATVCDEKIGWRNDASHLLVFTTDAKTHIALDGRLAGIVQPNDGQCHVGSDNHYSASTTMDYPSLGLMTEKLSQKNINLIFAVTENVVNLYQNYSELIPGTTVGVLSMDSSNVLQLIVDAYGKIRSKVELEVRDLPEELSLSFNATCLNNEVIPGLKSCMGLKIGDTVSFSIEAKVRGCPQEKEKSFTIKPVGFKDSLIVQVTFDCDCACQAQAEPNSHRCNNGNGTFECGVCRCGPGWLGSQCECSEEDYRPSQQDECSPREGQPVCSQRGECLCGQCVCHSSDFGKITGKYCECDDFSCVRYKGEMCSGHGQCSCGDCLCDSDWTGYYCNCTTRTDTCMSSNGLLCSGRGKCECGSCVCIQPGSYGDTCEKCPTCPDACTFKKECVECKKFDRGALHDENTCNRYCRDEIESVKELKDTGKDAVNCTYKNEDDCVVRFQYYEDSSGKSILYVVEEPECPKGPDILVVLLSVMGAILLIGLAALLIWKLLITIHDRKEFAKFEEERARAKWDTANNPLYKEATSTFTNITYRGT

U87MG-tumor-bearing mice = experiment: In vivo antitumor study of peptide-Dox conjugates; set-up: species or system nude mice
Summary of the method: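 Female nude mice aged 6–7 weeks were inoculated s.c. in the axillary fossa with 1×10^7 U87MG cells. On day 7 they were split into five groups of 10. Saline, free Dox or peptide-Dox conjugates were given i.v. via the tail vein every other day for 7 doses, each equal to 5 mg/kg Dox. Body weight and caliper tumor volume, V = π/6·length·width², were recorded, along with survival.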

U87MG cells = U87MG cells (Homo sapiens, UniProt P05106+P06756); experiment: Confocal cellular uptake of peptide-RhB conjugates; format: cell-based; settings: confocal imaging, incubation up to 4 h
Chain of U87MG cells (P06756 31-1048): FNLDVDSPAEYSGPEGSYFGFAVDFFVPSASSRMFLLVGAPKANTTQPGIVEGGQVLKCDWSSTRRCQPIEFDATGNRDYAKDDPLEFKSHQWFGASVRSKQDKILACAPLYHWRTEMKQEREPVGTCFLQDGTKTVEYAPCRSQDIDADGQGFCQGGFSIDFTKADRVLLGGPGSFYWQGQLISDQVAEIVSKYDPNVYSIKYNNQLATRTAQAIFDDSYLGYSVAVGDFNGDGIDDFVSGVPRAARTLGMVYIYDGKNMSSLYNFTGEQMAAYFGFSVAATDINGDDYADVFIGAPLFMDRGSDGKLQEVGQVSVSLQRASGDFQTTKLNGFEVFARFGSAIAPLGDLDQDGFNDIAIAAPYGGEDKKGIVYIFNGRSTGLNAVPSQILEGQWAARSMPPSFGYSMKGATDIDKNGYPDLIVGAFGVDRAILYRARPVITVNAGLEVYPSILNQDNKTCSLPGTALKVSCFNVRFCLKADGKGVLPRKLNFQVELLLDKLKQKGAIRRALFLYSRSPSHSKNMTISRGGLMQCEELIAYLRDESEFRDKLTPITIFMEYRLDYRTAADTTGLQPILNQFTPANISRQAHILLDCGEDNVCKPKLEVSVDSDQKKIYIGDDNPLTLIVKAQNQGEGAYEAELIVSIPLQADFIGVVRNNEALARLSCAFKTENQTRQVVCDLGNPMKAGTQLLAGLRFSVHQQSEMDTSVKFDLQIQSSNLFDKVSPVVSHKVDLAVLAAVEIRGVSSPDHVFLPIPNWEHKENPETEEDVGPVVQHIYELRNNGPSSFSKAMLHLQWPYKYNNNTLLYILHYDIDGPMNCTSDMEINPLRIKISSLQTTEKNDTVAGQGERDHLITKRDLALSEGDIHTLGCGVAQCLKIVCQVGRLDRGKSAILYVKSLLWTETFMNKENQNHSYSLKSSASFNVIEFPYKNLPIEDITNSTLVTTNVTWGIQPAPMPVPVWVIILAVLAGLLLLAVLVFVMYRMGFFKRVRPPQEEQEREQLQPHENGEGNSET
Chain of U87MG cells (P05106 27-788): as the sequence (P05106 27-788) above
Summary of the method: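 Cells were seeded on confocal dishes at 3×10^5 per well and left 24 h to attach. Cells were washed three times with PBS (pH 7.4), imaged by laser confocal microscopy, and uptake at 2 h was quantified as mean fluorescence intensity.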

[2] = system: p-FAK, p-PI3K, p-Ras in U87MG cells; experiment: Western blot of αvβ3 downstream signalling; format: cell-based, Human; settings: 64μg /mL for 48 h

Structure (SMILES): CC(=O)O[C@H]1C(=O)[C@@]2(C)[C@H]([C@H](OC(=O)c3ccccc3)[C@]3(O)C[C@H](OC(=O)[C@H](O)[C@@H](NC(=O)c4ccccc4)c4ccccc4)C(C)=C1C3(C)C)[C@]1(OC(C)=O)CO[C@@H]1C[C@@H]2O [PTX]
cell migration compared with the controls [1]: strong inhibition on cell migration

Structure (SMILES): CSCC[C@H](NC(=O)[C@H](CC(N)=O)NC(=O)[C@@H](CCCNC(=N)N)NC(=O)[C@H](Cc1c[nH]c2ccccc12)NC(=O)[C@@H](N)CCCNC(=N)N)C(=O)O [RWrNM] (H-RW[dR]NM-OH)
Kd (αvβ3 integrin): 8.61 ± 1.35 nM

Structure (SMILES): COc1cccc2c1C(=O)c1c(O)c3c(c(O)c1C2=O)C[C@@](O)(C(=O)CO)C[C@@H]3O[C@H]1C[C@H](N)[C@H](O)[C@H](C)O1 [Dox, doxorubicin]
survival rate (in words) (U87MG-tumor-bearing mice; 15-day treatment): lowest survival rate
body weight (U87MG-tumor-bearing mice; 15-day treatment, dose 5mg/kg of Dox): continual decrease in body weight
histopathology (H&E) toxicity in organs (U87MG-tumor-bearing mice; after the 15-day treatment): obvious cardiotoxicity and hepatotoxicity

cellular uptake (RhB fluorescence) (U87MG cells): no fluorescence was observed
Structure (SMILES): CCN(CC)c1ccc2c(-c3ccccc3C(=O)O)c3ccc(=[N+](CC)CC)cc-3oc2c1 [RhB, Rhodamine B]

Kd (αvβ3 integrin): 33.6 ± 4.56 nM
Structure (SMILES): N=C(N)NCCC[C@H](N)C(=O)N[C@@H](Cc1c[nH]c2ccccc12)C(=O)N[C@H](CCCNC(=N)N)C(=O)O [RWr] (H-Arg-Trp-[dR]-OH)

Structure (SMILES): N=C(N)NCCC[C@@H]1NC(=O)[C@H](CCCCN)NC(=O)[C@@H](Cc2ccc(O)cc2)NC(=O)[C@H](CC(=O)O)NC(=O)CNC1=O [c(RGDyK)]
levels of phosphorylated signalling proteins [2]: decreased the levels of p-FAK, p-PI3K, and p-Ras proteins
cell migration compared with the controls [1]: obvious decrease in cell migration

Structure (SMILES): CCN(CC)CCNC(=O)c1c(C)[nH]c(/C=C2\C(=O)Nc3ccc(F)cc32)c1C [Sunitinib]
cell migration compared with the controls [1]: strong inhibition on cell migration
